Experimental findings from ChEMBL document CHEMBL1926537, “Catalytic inhibition of eukaryotic topoisomerases I and II by flavonol glycosides extracted from Vicia faba and Lotus edulis” (J Nat Prod, 2011) are described below.

Activity calls are given as the source filed them. The rule behind the calls is not given here.

In assay [1] the test system is Triticum aestivum. Description: Inhibition of wheat germ topoisomerase 1-mediated relaxation of supercoiled DNA at 500 uM after 45 mins. Put shortly: (§1)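 Tested at 500 μM, then 75–1000 μM. Percent inhibition derived from the supercoiled fraction on 0.8% agarose gels stained with ethidium; IC50 at 50% inhibition of relaxation; triplicate, mean ± SEM.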
A short description of assay [2]: Inhibition of wheat germ topoisomerase 1-mediated relaxation of supercoiled DNA after 45 mins. Also noted: species or system Triticum aestivum. In short, it runs like this: as §1
For assay [3], the target named is T1, DNA topoisomerase 1 (Homo sapiens, UniProt P11387).
T1 sequence (P11387 whole entry): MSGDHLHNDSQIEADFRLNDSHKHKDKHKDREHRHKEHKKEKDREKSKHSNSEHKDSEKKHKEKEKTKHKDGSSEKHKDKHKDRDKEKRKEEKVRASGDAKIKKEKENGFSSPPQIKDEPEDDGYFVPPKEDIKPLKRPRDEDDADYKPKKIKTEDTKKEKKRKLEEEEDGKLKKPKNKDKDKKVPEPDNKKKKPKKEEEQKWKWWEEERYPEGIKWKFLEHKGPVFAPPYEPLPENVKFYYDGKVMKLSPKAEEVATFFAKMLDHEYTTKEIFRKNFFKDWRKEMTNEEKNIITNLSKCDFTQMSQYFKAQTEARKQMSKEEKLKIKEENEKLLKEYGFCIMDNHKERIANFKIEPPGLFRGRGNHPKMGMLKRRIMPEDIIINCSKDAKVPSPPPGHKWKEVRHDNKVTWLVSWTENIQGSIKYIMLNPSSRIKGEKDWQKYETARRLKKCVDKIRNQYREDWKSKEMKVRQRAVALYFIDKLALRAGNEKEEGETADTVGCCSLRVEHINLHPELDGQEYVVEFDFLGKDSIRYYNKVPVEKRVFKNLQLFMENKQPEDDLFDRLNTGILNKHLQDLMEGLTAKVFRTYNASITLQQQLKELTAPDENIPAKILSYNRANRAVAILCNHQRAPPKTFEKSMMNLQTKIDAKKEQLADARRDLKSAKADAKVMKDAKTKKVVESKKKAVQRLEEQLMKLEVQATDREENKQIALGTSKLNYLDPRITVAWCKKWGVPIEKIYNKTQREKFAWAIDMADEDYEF
The assay can be described thus: Inhibition of human topoisomerase 1-mediated relation of supercoiled DNA after 45 mins. Put shortly: (§2)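 Screened at 500 μM, then 100–500 μM. Read-out is 0.8% agarose gel with ethidium stain and densitometry of the supercoiled fraction. IC50 is the 50% inhibition of relaxation; triplicate, mean ± SEM.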

Assay [4] concerns the target T2, DNA topoisomerase 1 (Homo sapiens) (UniProt P11387).
T2 sequence (whole entry): T1 sequence (P11387 whole entry)
Description: Inhibition of human topoisomerase 1-mediated relation of supercoiled DNA at 500 uM after 45 mins. In short, it runs like this:
as §2

The target in assay [5] is T3, DNA topoisomerase 2-alpha (Homo sapiens, UniProt P11388). Description: Inhibition of human topoisomerase 2-mediated relation of supercoiled DNA at 500 uM after 60 mins.
The target of assay [6] is T3, DNA topoisomerase 2-alpha. Description: Inhibition of human topoisomerase 2-mediated relation of supercoiled DNA after 60 mins.
Assay [7] concerns the target T3, DNA topoisomerase 2-alpha. Description: Inhibition of human topoisomerase 2-mediated relation of supercoiled DNA at 100 to 1000 uM after 60 mins.
For assay [8], the target named is T3, DNA topoisomerase 2-alpha. Description: Inhibition of human topoisomerase 2-mediated relation of supercoiled DNA at 400 uM after 60 mins.
The target of assay [9] is T3, DNA topoisomerase 2-alpha. Description: Inhibition of human topoisomerase 2-mediated relation of supercoiled DNA at 800 uM after 60 mins.
In assay [10] the test system is Triticum aestivum. Description: Inhibition of wheat germ topoisomerase 1-mediated relaxation of supercoiled DNA at 75 uM after 45 mins. Put shortly:
as §1

Assay [11] deals with Triticum aestivum. Description: Inhibition of wheat germ topoisomerase 1-mediated relaxation of supercoiled DNA at 1000 uM after 45 mins. Put shortly: as §1
The target of assay [12] is T3, DNA topoisomerase 2-alpha. The assay can be described thus: Inhibition of human topoisomerase 2-mediated relation of supercoiled DNA at 100 uM after 60 mins.
Assay [13] has as its system MCF7. The assay can be described thus: Growth inhibition of human MCF7 cells after 48 hrs by XTT assay. The class given is functional, cell-based. The note with it: MCF7, 48 h. In short, it runs like this:
(§3)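 XTT assay; HeLa, MCF7 and HepG2 seeded at 1.5 × 104, 2 × 104 and 3.5 × 10^4 cells/well in DMEM with 10% heat-inactivated FBS and penicillin/streptomycin, grown 24 h at 37 °C in 5% CO2. Compound added in DMEM-PS (100–500 μM) for 48 h, then XTT 4 h; OD at 450 nm, reference 650 nm. Etoposide 100 μM positive control; mean ± SEM.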
A general note: Formazan colour is commonly taken as a measure of viable cells.

The test system of assay [14] is HeLa. Description: Growth inhibition of human HeLa cells after 48 hrs by XTT assay. The class given is functional, cell-based. In short, it runs like this:
as §3

In assay [15] the test system is HepG2. The assay can be described thus: Growth inhibition of human HepG2 cells after 48 hrs by XTT assay. The class given is functional, cell-based. Particulars: HepG2, 48 h. In short, it runs like this: as §3
Assay [16] has as its target T2, DNA topoisomerase 1 (Homo sapiens). Description: Inhibition of human topoisomerase 1-mediated relation of supercoiled DNA at 100 uM after 45 mins. In short, it runs like this: as §2
For assay [17], the system named is MCF7. The assay can be described thus: Growth inhibition of human MCF7 cells at 100 uM after 48 hrs by XTT assay. The class given is functional. Particulars: MCF7, 48 h, read-out: GI. Put shortly: as §3
In assay [18] the test system is HeLa. The assay can be described thus: Growth inhibition of human HeLa cells at 100 uM after 48 hrs by XTT assay. The class given is functional. The note with it: read-out: GI. Put shortly: as §3
For assay [19], the system named is HepG2. Description: Growth inhibition of human HepG2 cells at 100 uM after 48 hrs by XTT assay. The assay is classed as functional. The note with it: HepG2, 48 h, read-out: GI. In short, it runs like this: as §3

T3 sequence (P11388 whole entry): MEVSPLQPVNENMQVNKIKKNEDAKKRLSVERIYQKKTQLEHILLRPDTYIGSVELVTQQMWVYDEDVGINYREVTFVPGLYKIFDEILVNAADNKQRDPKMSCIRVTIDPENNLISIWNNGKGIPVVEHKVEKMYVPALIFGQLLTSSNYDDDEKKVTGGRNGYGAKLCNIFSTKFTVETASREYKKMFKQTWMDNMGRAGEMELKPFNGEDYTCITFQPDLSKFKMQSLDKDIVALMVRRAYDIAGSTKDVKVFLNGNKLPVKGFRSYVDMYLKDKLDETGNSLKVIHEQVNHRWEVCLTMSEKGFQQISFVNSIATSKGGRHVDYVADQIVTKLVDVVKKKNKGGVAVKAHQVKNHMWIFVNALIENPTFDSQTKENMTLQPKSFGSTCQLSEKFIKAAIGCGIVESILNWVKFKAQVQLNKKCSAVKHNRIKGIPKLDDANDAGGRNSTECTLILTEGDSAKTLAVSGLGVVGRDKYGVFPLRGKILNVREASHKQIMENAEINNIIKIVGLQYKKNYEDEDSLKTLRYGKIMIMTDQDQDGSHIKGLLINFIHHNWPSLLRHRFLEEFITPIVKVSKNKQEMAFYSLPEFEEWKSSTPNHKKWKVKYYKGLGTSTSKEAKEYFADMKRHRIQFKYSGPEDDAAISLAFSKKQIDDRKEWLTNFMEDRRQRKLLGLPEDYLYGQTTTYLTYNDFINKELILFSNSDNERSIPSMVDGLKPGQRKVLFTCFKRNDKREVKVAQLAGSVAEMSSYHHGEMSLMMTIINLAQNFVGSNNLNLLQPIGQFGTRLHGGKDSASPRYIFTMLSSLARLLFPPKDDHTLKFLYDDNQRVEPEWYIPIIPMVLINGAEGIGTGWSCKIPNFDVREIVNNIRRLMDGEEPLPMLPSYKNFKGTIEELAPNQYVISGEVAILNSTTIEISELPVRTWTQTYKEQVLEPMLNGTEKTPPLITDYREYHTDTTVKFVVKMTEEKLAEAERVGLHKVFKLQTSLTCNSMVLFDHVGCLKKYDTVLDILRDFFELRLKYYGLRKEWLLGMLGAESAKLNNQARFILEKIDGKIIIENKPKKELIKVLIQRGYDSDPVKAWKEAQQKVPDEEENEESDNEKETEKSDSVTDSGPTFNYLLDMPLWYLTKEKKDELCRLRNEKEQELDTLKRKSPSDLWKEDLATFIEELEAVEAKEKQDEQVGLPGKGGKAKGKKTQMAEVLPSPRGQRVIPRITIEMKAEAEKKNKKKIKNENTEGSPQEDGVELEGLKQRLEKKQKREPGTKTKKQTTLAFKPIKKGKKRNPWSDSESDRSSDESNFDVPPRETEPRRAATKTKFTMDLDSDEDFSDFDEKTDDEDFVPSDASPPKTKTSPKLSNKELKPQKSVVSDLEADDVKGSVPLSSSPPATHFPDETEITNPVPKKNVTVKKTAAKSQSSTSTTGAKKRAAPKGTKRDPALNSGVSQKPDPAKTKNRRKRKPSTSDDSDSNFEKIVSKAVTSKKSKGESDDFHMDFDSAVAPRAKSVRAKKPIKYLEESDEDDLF

The inhibition is how much of the control response was suppressed. One may read the IC50 as the concentration at which inhibition is half-maximal. Higher therefore signals weaker potency. Turning to `C[C@@H]1O[C@@H](Oc2cc(O)c3c(=O)c(O[C@@H]4OC[C@H](O)[C@H](O)[C@H]4O)c(-c4ccc(O)cc4)oc3c2)[C@H](O)[C@H](O)[C@H]1O`, the inhibition result in [1], in assay [4] and in assay [5] was “Active” throughout. Moreover, the IC50 came to 240 µM in assay [2], 250 µM in assay [3] and 330 µM in assay [6]. Besides, the inhibition entry in assay [7] is “Dose-dependent effect”.

As to `C[C@@H]1O[C@@H](Oc2cc(O)c3c(=O)c(O[C@@H]4O[C@H](CO)[C@@H](O)[C@H](O)[C@H]4O[C@@H]4O[C@@H](C)[C@H](O)[C@@H](O)[C@H]4O)c(-c4ccc(O)cc4)oc3c2)[C@H](O)[C@H](O)[C@H]1O`, the IC50 in assay [3] came out at 220 µM. Further, the inhibition result in [4] and in assay [5] was “Active” throughout.

Take `C[C@@H]1O[C@@H](Oc2cc(O)c3c(=O)c(O[C@@H]4O[C@H](CO)[C@H](O)[C@H](O)[C@H]4O[C@@H]4O[C@@H](C)[C@H](O)[C@@H](O)[C@H]4O)c(-c4ccc(O)cc4)oc3c2)[C@H](O)[C@H](O)[C@H]1O`: the inhibition entry in assay [1], in [4] and in [5] was “Active” in each case. Also, the IC50 in assay [2] was found to be 150 µM; in assay [3] it was 260 µM.

Take `C[C@@H]1O[C@@H](Oc2cc(O)c3c(=O)c(O[C@H]4OC[C@@](O)(CO)[C@@H]4O)c(-c4ccc(O)cc4)oc3c2)[C@H](O)[C@H](O)[C@H]1O`: in [5], the inhibition result was “Active”. Also, the inhibition was 44% in [8], 80% in assay [9] and “Dose-dependent effect” in assay [7]. For the same compound, in assay [6], the IC50 turned out to be 550 µM.

On to `CC(=O)OC[C@]1(O)CO[C@H](Oc2c(-c3ccc(O)cc3)oc3cc(O[C@@H]4O[C@@H](C)[C@H](O)[C@@H](O)[C@H]4O)cc(O)c3c2=O)[C@H]1O`, for which the inhibition result in assay [1] and in assay [4] was “Active” each time. Moreover, the IC50 in [2] came out at 120 µM; in assay [3] it was 150 µM; in assay [6] it was 240 µM; in [13], 350 µM; in assay [14] it was 350 µM; in assay [15], 410 µM. Further, the inhibition was 44% in [10]; 99% in assay [11]; 88% in assay [5]; 22% in [12]; “Dose-dependent effect” in [7].

For `C[C@@H]1O[C@@H](Oc2cc(O)c3c(=O)c(O[C@@H]4O[C@H](CO)[C@@H](O)[C@H](O)[C@H]4O)c(-c4ccc(O)cc4)oc3c2)[C@H](O)[C@H](O)[C@H]1O`, the inhibition result in assay [1] and in [5] was “Active” each time. For the same compound, the values for the IC50 in [2], in [3] and in assay [6] were 350 µM, 110 µM and 600 µM, respectively. The inhibition in [16] is 45%; in assay [4], 94%; in assay [7] it was “Dose-dependent effect”.

With `C[C@@H]1O[C@@H](Oc2cc(O)c3c(=O)c(O[C@@H]4O[C@H](CO)[C@H](O)[C@H](O)[C@H]4O)c(-c4ccc(O)cc4)oc3c2)[C@H](O)[C@H](O)[C@H]1O`, the inhibition entry in [1], in assay [4] and in assay [5] was “Active” in each case. Also, the 50% inhibitory concentration (IC50) in [2] amounted to 200 µM; in assay [3] it was 180 µM.

In the case of `COc1cc([C@@H]2c3cc4c(cc3[C@@H](O[C@@H]3O[C@@H]5CO[C@@H](C)O[C@H]5[C@H](O)[C@H]3O)[C@H]3COC(=O)[C@H]23)OCO4)cc(OC)c1O` [ETOPOSIDE], the inhibition of growth at 100 µM in assay [17], in assay [18] and in assay [19] was 100% in each case.
